Assay results reported in ChEMBL document CHEMBL4428067, “Drug Discovery against Psoriasis: Identification of a New Potent FMS-like Tyrosine Kinase 3 (FLT3) Inhibitor, 1-(4-((1H-Pyrazolo[3,4-d]pyrimidin-4-yl)oxy)-3-fluorophenyl)-3-(5-(tert-butyl)isoxazol-3-yl)urea, That Showed Potent Activity in a Psoriatic Animal Model” (J Med Chem, 2016).
Active and inactive are the calls of the source. The calls are words filed in the database; no cut-off is given here.

Key:
Mus musculus [1] = species: Mus musculus; test: Antipsoriatic activity in K14-VEGF transgenic mouse model of psoriasis assessed as lower right quadrant FLT3+/CD11c+/B220+ pDC cells in psoriatic plaque lesion at 0.05% applied tropically over lesion for continuous 29 days by flow cytometric analysis (reference value: 0.52%); type: functional
Mus musculus [2] = species: Mus musculus; test: Antipsoriatic activity in K14-VEGF transgenic mouse model of psoriasis assessed as reduction in infiltrated lymphocytes at 0.05% applied tropically over lesion for continuous 29 days by H and E staining method relative to vehicle control; type: functional, organism-based
In short: (§1)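 Homozygous K14-VEGF mice, 3–4 months old, with moderate to serious psoriasis; n=3 per group. Cream with 0.05% compound or vehicle cream smeared on lesions. Head and neck tissue sections taken after 29 days of treatment and HE-stained. Baker pathological score from 5 random fields, given as mean and SD. Epidermal thickness from 8 random fields, given as mean ± SEM.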

Mus musculus [3] = species: Mus musculus; test: Antipsoriatic activity in K14-VEGF transgenic mouse model of psoriasis assessed as decrease in VEGF expression in psoriatic lesion at 0.05% applied tropically over lesion for continuous 29 days by immunohistochemical analysis relative to vehicle control; type: functional; parameters: scale not given: the % may be the effect or the level left
In short: (§2)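 K14-VEGF mice were treated topically with 0.05% cream or vehicle for 29 days, n=3 per group. Ear skin was paraffin-embedded, cut into 4-µm sections and immunostained. Staining was quantified in 5 random fields, reported as mean ± SD.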

Mus musculus [4] = species: Mus musculus; test: Downregulation of IFN-gamma expression in K14-VEGF transgenic mouse model of psoriasis at 0.05% applied tropically over lesion for 29 days by ELISA; type: functional, organism-based
In short: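 K14-VEGF mice were treated for 29 days with 0.05% cream or vehicle, n=3 each. At termination, blood was held at 4 °C for 12 h and then centrifuged. Plasma IFN-γ and IL-17 were measured by ELISA, mean ± SD.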

[5] = biological target: T1, Receptor-type tyrosine-protein kinase FLT3 (Mus musculus) (UniProt Q00342); test: Inhibition of FLT3 in mouse BMDCs assessed as suppression of STAT3 phosphorylation at 10 and 100 nM treated on day 9 post 9 days of FLT3L-stimulation measured after 1 hr by Western blot analysis
T1 sequence (whole entry): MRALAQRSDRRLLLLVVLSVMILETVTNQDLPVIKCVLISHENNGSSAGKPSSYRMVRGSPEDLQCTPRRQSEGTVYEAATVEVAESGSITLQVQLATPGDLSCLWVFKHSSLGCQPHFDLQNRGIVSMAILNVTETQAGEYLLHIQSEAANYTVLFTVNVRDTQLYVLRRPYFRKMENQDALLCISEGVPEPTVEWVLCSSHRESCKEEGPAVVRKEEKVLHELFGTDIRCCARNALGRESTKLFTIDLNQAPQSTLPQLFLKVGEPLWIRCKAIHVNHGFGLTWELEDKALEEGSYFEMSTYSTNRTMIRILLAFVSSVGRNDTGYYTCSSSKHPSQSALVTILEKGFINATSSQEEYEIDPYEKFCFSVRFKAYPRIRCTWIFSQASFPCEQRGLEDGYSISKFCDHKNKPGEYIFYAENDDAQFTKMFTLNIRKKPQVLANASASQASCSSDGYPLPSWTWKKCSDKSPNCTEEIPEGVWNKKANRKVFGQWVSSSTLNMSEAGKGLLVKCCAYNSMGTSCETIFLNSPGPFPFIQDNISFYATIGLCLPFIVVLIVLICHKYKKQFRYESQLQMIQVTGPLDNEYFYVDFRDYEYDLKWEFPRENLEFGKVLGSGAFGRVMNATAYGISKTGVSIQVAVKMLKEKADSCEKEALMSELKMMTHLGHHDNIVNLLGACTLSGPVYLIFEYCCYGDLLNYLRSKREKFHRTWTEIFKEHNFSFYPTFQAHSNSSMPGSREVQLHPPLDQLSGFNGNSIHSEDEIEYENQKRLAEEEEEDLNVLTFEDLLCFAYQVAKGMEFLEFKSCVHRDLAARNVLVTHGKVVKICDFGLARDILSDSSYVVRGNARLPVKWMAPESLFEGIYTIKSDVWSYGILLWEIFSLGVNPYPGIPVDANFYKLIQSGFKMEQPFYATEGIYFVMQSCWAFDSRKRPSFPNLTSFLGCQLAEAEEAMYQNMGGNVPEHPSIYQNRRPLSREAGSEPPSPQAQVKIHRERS
In short: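 Bone marrow cells were cultured 9 days with FLT3L in supplemented RPMI-1640, then exposed to compound or 0.1% DMSO for 1 h on day 9. Whole cells were lysed and immunoblotted with rabbit antibodies to STAT3, STAT5, pSTAT3 and pSTAT5. Three independent experiments.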

Mus musculus [6] = species: Mus musculus; test: Antipsoriatic activity in K14-VEGF transgenic mouse model of psoriasis assessed as recurrence of psoriatic symptoms at 0.05% applied tropically over lesion for continuous 21 days measured after 15 days of last dosage by macroscopic analysis relative to vehicle control; type: functional, organism-based
In short: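 Homozygous K14-VEGF mice, 3–4 months old, with moderate to serious psoriasis. Lesions smeared with cream with or without 0.05% compound for 3 weeks, then observed untreated for another 15 days. Head and neck photographed on days 0, 21 and 36 for macroscopic assessment.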

[7] = biological target: T1, Receptor-type tyrosine-protein kinase FLT3 (Mus musculus); test: (§3) Inhibition of FLT3 in Balb/c mouse BMDCs assessed as suppression of FLT3L-induced mDC formation measured as upper right quadrant cells level treated on day 9 post 9 days of FLT3L-stimulation measured after 24 hrs by CD11c PerCP and I-A/I-E (MHC class II) FITC staining based flow cytometric analysis (reference value: 21%); parameters: scale not given: the % may be the effect or the level left
In short: (§4)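 BALB/c bone marrow cells were cultured at 1×10^6/ml with FLT3L in supplemented RPMI-1640 for 9 days. Compound in DMSO or 0.1% DMSO was added on day 9 for 24 h. Cells were stained for 30 min with CD11c PerCP plus B220 FITC (pDC: CD11c+ B220+) or MHC II FITC (mDC: CD11c+ MHC II+), then analysed by flow cytometry. Three independent experiments.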

Mus musculus [8] = species: Mus musculus; test: Antipsoriatic activity in K14-VEGF transgenic mouse model of psoriasis assessed as upper left quadrant FLT3+/CD11c+/B220+ pDC cells in psoriatic plaque lesion at 0.05% applied tropically over lesion for continuous 29 days by flow cytometric analysis (reference value: 58.4%); type: functional
Mus musculus [9] = species: Mus musculus; test: Antipsoriatic activity in K14-VEGF transgenic mouse model of psoriasis assessed as reduction in Baker scores at 0.05% applied tropically over lesion for continuous 29 days by H and E staining method relative to vehicle control; type: functional, organism-based; in short: as §1
Mus musculus [10] = species: Mus musculus; test: Antipsoriatic activity in K14-VEGF transgenic mouse model of psoriasis assessed as upper left quadrant FLT3+/CD11c+/B220+ pDC cells in psoriatic plaque lesion at 0.05% applied tropically over lesion for continuous 29 days by flow cytometric analysis (reference value: 36.1%); type: functional
[11] = biological target: T1, Receptor-type tyrosine-protein kinase FLT3 (Mus musculus); test: as §3, with “pDC” for “mDC”, “lower left” for “upper right”, “CD45R/B220” for “I-A/I-E (MHC class II)”, “36.5%)” for “21%)”; parameters: scale not given: the % may be the effect or the level left; in short: as §4
[12] = biological target: T1, Receptor-type tyrosine-protein kinase FLT3 (Mus musculus); test: as §3, with “pDC” for “mDC”, “left” for “right”, “CD45R/B220” for “I-A/I-E (MHC class II)”, “45.8%)” for “21%)”; parameters: scale not given: the % may be the effect or the level left; in short: as §4
Mus musculus [13] = species: Mus musculus; test: Antipsoriatic activity in K14-VEGF transgenic mouse model of psoriasis assessed as decrease in CD31 expression in psoriatic lesion at 0.05% applied tropically over lesion for continuous 29 days by immunohistochemical analysis relative to vehicle control; type: functional; parameters: scale not given: the % may be the effect or the level left; in short: as §2

inhibition [5]: Active
Activity [7]: 16.7%
Activity [11]: 47.2%
Activity [12]: 40.3%
Compound: CC(C)(C)c1cc(NC(=O)Nc2ccc(Oc3ncnc4[nH]ncc34)c(F)c2)no1
Activity (Mus musculus [1]): 0%
Activity (Mus musculus [2]): Active
Activity (Mus musculus [3]): 90%
Activity (Mus musculus [4]): Active
Activity (Mus musculus [6]): inactive
Activity (Mus musculus [8]): 79.4%
Activity (Mus musculus [9]): Active
Activity (Mus musculus [10]): 9.6%
Activity (Mus musculus [13]): 94%
